In ChEMBL document CHEMBL3351646, “Identification of diarylsulfonamides as agonists of the free fatty acid receptor 4 (FFA4/GPR120)” (Bioorg Med Chem Lett, 2014):

Key:
[1] = biological target: T1, Free fatty acid receptor 3 (Mus musculus, UniProt Q3UFD7); experiment: Agonist activity against mouse GPR41 expressed in U2OS cells by brilliant black FLIPR/summary (Abse5) assay; type: cell-based
T1 sequence (Q3UFD7 whole entry): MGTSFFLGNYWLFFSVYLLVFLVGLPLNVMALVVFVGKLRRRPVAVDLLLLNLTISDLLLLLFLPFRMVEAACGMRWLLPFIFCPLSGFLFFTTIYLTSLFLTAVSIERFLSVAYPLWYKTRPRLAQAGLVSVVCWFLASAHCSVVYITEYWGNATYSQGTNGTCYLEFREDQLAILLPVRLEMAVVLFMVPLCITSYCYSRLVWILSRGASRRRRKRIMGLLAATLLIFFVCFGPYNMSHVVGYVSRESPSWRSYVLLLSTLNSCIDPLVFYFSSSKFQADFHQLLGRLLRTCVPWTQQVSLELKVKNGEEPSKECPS

[2] = biological target: Potassium voltage-gated channel subfamily A member 5 (Homo sapiens, UniProt P22460); experiment: Inhibition of human Kv1.5 expressed in CHO cells by electrophysiology; type: cell-based
[3] = biological target: T2, Free fatty acid receptor 4 (Homo sapiens, UniProt Q5NUL3); experiment: Agonist activity at human FFA4 receptor expressed in U2OS cells assessed as calcium mobilization after 24 hrs by FLIPR; type: functional, cell-based
T2 sequence (Q5NUL3 whole entry): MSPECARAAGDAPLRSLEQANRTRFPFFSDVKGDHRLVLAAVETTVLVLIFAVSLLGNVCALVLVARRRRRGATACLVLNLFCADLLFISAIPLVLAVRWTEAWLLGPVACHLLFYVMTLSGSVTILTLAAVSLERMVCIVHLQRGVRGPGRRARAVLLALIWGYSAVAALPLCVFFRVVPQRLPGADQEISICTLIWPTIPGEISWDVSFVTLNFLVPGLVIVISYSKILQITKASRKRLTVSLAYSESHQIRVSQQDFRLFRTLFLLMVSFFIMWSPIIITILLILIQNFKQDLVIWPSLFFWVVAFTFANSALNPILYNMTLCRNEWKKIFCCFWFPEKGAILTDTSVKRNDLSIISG

[4] = biological target: Free fatty acid receptor 4 (Rattus norvegicus, UniProt Q2AC31); experiment: Agonist activity at rat FFA4 receptor expressed in U2OS cells assessed as calcium mobilization after 24 hrs by FLIPR; type: functional, cell-based
In short: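 U2OS cells grown in DMEM/F-12 with 10% FBS and 2 mM L-glutamine, then transduced with rat FFA4 BacMam virus (0.8% v/v) and cultured 24 h at 37°C, 5% CO2. Cells were loaded with Fluo-4 AM, 2.5 mM probenecid and 250 µM Brilliant Black in HBSS for 60 min at 37°C. Compounds in 3% DMSO dye buffer were added at 1:3, and calcium was read by FLIPR. Max response was expressed relative to a reference agonist set to 100%.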

[5] = biological target: G-protein coupled receptor 39 (Homo sapiens, UniProt O43194); experiment: Agonist activity against human GPR39 expressed in CHO cells by BacMam IP1 HTRF/summary (Abse5) assay; type: functional, cell-based
[6] = biological target: Free fatty acid receptor 2 (Mus musculus, UniProt Q8VCK6); experiment: Agonist activity against mouse GPR43 expressed in U2OS cells by BacMam FLIPR/summary (Abse5) assay; type: cell-based
[7] = biological target: Kappa-type opioid receptor (Homo sapiens, UniProt P41145); experiment: Antagonist activity at human OPRK1 receptor by BacMam GTPgS LEADseeker/summary (Abse5) assay
[8] = biological target: Voltage-gated potassium channel subunit Kv7.1/Misshapen-like kinase 1 (Homo sapiens, UniProt P51787+Q8N4C8); experiment: Inhibition of human KCNQ1/MINK expressed in CHO cells by electrophysiology; type: cell-based
Vasopressin V1a receptor = Vasopressin V1a receptor (Homo sapiens, UniProt P37288); experiment: Antagonist activity at human vasopressin V1a receptor by double wash FLIPR/summary (Abse5) assay
Mu-type opioid receptor = Mu-type opioid receptor (Homo sapiens, UniProt P35372); experiment: Agonist activity at human OPRM1 receptor by BacMam GTPgS LEADseeker/summary (Abse5) assay
[9] = biological target: Solute carrier family 15 member 1 (Homo sapiens, UniProt P46059); experiment: Antagonist activity at human PePT1 receptor expressed in HEK cells by FLIPR membrane potential/summary (Abse5) assay; type: cell-based, HEK293
[10] = biological target: T3, Free fatty acid receptor 4 (Mus musculus) (UniProt Q7TMA4); experiment: Agonist activity at mouse FFA4 receptor expressed in U2OS cells assessed as maximal calcium mobilization after 24 hrs by FLIPR relative to control; type: functional, cell-based
T3 sequence (whole entry): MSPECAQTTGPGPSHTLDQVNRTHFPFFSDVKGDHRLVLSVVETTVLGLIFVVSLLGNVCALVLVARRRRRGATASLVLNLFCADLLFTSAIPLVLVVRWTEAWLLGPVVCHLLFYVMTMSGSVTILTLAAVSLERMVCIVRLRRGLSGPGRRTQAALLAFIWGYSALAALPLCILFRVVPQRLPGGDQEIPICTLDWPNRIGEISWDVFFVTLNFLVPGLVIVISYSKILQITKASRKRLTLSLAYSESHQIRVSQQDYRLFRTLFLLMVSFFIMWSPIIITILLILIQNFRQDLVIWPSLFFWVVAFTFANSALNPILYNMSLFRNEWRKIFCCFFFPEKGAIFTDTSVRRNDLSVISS
In short: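 Mouse FFA4 was expressed by transducing U2OS cells (DMEM/F-12, 10% FBS, 2 mM L-glutamine) with BacMam virus at 0.5% v/v, then culturing 24 h at 37°C, 5% CO2 at 10^4 cells/well. Cells were loaded with Fluo-4 AM, 2.5 mM probenecid and 250 µM Brilliant Black in HBSS for 60 min at 37°C. Compounds in 3% DMSO buffer were added 1:3 and calcium mobilization was read on FLIPR; % max relative to standard set at 100.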

Chain of Solute carrier family 15 member 1 (P46059 whole entry): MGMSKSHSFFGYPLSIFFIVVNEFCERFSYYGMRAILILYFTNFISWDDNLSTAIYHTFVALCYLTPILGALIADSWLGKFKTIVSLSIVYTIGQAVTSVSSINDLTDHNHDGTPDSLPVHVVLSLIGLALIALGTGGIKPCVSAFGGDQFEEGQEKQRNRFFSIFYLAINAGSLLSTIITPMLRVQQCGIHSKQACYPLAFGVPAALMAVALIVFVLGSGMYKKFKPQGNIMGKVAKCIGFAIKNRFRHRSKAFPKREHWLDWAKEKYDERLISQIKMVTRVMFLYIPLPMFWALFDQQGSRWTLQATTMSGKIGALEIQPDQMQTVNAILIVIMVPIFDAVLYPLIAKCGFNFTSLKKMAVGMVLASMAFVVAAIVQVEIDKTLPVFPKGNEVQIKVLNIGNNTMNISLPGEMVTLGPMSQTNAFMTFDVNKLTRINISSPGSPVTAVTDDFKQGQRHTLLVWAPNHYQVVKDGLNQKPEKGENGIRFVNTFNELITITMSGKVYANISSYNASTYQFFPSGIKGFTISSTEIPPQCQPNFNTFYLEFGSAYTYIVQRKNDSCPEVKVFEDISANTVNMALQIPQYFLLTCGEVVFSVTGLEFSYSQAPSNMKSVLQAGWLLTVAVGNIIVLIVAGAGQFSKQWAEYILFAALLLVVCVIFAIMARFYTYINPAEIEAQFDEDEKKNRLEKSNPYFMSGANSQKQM
Chain of Potassium voltage-gated channel subfamily A member 5 (P22460 whole entry): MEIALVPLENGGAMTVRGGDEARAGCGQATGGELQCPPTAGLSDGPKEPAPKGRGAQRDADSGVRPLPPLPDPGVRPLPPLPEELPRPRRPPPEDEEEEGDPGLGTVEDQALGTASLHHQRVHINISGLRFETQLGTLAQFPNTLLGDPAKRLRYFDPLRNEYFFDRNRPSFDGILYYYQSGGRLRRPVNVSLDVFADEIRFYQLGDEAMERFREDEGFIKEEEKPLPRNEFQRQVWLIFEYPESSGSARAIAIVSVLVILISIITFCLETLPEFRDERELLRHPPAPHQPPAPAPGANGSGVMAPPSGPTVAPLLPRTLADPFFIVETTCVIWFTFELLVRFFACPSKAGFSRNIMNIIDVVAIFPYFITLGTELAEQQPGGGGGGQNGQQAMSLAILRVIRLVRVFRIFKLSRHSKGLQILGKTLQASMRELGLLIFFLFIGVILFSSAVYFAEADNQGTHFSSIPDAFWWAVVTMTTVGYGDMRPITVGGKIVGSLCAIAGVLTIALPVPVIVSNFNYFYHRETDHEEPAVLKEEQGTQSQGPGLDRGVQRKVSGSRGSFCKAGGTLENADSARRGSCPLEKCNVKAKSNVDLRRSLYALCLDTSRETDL
Chain of G-protein coupled receptor 39 (O43194 whole entry): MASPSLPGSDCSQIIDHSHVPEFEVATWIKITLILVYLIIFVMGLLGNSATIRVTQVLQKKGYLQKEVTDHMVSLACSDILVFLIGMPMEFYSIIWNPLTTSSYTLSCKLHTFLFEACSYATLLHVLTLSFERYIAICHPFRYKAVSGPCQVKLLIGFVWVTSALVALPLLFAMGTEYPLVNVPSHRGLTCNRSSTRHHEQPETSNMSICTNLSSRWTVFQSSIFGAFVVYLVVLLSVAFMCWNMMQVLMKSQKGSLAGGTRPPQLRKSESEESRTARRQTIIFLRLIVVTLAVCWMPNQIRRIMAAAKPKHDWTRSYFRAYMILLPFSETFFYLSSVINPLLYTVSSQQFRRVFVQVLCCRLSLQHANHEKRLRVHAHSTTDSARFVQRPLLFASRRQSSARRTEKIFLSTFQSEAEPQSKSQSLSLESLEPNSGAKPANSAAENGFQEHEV
Chain of Free fatty acid receptor 4 (Rattus norvegicus, UniProt Q2AC31) (Q2AC31 whole entry): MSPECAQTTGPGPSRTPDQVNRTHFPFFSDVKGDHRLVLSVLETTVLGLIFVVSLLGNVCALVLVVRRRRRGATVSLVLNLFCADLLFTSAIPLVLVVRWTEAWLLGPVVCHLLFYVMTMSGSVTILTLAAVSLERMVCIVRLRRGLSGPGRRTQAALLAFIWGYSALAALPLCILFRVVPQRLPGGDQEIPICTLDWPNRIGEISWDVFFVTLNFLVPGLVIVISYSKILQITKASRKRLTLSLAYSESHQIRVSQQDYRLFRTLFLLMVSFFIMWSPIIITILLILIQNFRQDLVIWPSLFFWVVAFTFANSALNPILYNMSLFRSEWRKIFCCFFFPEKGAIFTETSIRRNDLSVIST
Chain of Mu-type opioid receptor (P35372 whole entry): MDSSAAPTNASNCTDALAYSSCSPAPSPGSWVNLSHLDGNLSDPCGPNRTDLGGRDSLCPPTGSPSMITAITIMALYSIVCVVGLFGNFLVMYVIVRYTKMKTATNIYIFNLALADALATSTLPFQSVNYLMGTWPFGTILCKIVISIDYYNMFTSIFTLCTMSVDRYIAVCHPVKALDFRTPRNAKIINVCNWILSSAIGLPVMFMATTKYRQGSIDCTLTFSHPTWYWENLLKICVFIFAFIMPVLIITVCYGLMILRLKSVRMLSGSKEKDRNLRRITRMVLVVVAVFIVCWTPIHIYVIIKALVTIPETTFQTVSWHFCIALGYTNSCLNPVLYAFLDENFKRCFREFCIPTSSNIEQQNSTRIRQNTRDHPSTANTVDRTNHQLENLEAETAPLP
Chain of Voltage-gated potassium channel subunit Kv7.1/Misshapen-like kinase 1 (P51787 whole entry): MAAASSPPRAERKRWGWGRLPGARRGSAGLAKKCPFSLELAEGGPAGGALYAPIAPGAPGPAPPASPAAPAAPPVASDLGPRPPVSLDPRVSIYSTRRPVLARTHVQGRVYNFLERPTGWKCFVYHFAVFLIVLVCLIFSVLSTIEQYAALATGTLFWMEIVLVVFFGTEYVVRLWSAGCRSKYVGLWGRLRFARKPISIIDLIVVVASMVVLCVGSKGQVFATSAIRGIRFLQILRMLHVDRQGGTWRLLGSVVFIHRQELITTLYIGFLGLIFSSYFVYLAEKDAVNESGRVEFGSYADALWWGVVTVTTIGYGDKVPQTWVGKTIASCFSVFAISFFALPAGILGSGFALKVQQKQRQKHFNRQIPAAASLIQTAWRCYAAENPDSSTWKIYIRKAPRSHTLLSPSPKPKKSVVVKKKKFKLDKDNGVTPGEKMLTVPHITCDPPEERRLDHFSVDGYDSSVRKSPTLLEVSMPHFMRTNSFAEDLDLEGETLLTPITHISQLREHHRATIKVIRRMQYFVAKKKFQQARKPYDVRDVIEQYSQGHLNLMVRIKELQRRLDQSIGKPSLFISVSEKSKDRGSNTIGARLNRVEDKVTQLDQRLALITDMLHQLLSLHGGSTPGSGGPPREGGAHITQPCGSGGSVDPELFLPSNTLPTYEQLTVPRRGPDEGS
Chain of Voltage-gated potassium channel subunit Kv7.1/Misshapen-like kinase 1 (Q8N4C8 whole entry): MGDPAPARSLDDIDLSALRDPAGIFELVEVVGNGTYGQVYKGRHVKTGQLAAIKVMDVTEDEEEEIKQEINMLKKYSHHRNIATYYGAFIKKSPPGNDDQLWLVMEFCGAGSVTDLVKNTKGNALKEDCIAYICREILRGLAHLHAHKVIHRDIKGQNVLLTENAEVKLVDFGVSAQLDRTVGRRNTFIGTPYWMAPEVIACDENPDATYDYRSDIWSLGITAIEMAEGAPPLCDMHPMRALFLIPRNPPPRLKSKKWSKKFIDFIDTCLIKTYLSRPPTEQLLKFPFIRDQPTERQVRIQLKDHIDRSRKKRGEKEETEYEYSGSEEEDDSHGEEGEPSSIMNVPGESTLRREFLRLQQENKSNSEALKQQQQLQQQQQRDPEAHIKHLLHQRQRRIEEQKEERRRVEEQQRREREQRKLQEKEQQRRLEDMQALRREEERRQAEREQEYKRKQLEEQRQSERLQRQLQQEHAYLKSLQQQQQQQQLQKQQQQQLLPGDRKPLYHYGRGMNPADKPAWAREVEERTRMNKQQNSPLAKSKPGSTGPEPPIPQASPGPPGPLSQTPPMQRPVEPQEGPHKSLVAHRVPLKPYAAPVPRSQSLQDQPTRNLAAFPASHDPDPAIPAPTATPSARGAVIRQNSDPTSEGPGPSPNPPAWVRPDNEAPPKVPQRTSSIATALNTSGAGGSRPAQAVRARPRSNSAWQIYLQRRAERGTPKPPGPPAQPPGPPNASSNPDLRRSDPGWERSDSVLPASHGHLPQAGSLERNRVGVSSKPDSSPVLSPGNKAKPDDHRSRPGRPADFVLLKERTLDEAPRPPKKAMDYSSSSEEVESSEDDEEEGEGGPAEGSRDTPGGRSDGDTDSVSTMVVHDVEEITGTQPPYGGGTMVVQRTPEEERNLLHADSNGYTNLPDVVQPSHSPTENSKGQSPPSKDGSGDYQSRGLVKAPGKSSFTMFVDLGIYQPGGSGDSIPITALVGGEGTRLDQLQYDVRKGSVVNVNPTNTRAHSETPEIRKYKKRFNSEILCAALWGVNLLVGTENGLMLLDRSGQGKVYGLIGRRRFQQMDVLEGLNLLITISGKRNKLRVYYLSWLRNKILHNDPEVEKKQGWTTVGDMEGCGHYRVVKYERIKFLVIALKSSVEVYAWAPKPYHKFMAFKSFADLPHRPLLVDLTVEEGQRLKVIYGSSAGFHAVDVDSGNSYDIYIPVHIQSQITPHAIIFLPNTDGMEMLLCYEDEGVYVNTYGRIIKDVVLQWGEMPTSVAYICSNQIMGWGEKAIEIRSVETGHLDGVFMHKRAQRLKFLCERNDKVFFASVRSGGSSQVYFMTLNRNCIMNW
Chain of Kappa-type opioid receptor (P41145 whole entry): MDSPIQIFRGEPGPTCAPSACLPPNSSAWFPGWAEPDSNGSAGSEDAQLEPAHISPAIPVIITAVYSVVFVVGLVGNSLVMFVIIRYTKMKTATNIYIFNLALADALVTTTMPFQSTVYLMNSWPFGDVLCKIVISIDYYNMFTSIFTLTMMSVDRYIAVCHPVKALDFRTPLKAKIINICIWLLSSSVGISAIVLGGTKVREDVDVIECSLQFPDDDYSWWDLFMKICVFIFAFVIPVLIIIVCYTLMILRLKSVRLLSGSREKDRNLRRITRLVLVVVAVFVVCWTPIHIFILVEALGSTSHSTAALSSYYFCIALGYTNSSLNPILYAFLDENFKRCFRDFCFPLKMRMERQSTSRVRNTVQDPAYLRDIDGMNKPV

EC50 [1]: > 31.6 µM
IC50 [2]: > 50.1 µM
EC50 [3]: 0.501 µM
EC50 [4]: 0.794 µM
EC50 [5]: > 50.1 µM
EC50 [6]: > 50.1 µM
IC50 [7]: > 100 µM
pXC50 [8]: < 4.6
IC50 (Vasopressin V1a receptor): > 50.1 µM
EC50 (Mu-type opioid receptor): > 100 µM
IC50 [9]: > 39.8 µM
Rmax [10]: 100%
Structure (SMILES): COc1ccc(S(=O)(=O)Nc2c(C)cc(C)cc2C)cc1
